Series [1] in a line: folding enthalpy; higher = less favourable; fluorescence melt of hairpins on a sequencing array, two-state fit. Particulars: sodium 0.088 M. The method, boiled down:
(§1)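 Bootstrapped two-state fits yielded melting temperature and folding enthalpy for library hairpins. Cy3 fluorescence, with annealed Cy3 and quencher oligos, was imaged on a sequenced MiSeq flow cell in 50 mM Na-HEPES pH 8.0, 25 mM NaCl in 2.5 °C steps up to 60 °C, and normalised to pre-quench Cy3 and to control constructs. Four replicates were combined by inverse variance, and fitted temperatures were raised by 9.35 °C to match UV melts.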

Series [2] can be described thus: melting temperature; fluorescence melt of hairpins on a sequencing array, two-state fit, raised by 9.35 °C to match UV melts. Particulars: sodium 0.088 M. The method, boiled down:
as §1

Turning to GTGACGACGAAAGTCCAC (((..(((....)))))), the folding enthalpy in series [1] was -13 kcal/mol. Besides, the Tm in series [2] came out at 38.2 °C.
The matching figures for GATGTCACGAAAGTGATC (((..(((....)))))): -11.8 kcal/mol and 28.4 °C.
As for GAAATACGAAAGTAGTTC (((.(((....))).))), the folding enthalpy in series [1] is -26.7 kcal/mol. The Tm in series [2] came out at 42.1 °C.
The like results for GCAGGGCGAAAGCGGTGC (((..((....))..))) were, in that order, -21.4 kcal/mol and 52.8 °C.
The like results for GGGACTGGAAACAATCCC ((((.((....)).)))) were, in that order, -27.6 kcal/mol and 37.9 °C.
Regarding CCTTGGAAACAAGG (((((....))))), the folding enthalpy in series [1] was -15.7 kcal/mol. In addition, the Tm in series [2] was determined as 47.2 °C.
The like results for GCGATTCGAAAGAAGCGC (((.(((....))).))) were, in that order, -39.7 kcal/mol and 68.7 °C.
On to GTTTCCCGAAAGGGCAAC (((.(((....))).))), for which the folding enthalpy in series [1] is -21.7 kcal/mol. For the same sequence, the Tm in series [2] turned out to be 42 °C.
The like results for GTGCTGGGAAACCAGTGC (..((((....))))..) were, in that order, -27.9 kcal/mol and 47.5 °C.
As for GTGAAAGGAAACTTCCAC (((.(((....))).))), the folding enthalpy in series [1] is -16.3 kcal/mol. Moreover, in series [2], the Tm turned out to be 27.8 °C.
The like results for GCCTTGCGAAAGCGATGC ((.(.((....)).).)) were, in that order, -11.3 kcal/mol and 47.4 °C.
In the case of GATCCTGCGGAGGATC ((((((....)))))), the folding enthalpy in series [1] was -37.1 kcal/mol. The Tm in series [2] came out at 50.3 °C.
The matching figures for GTTCTGCGAAAGCAAAAC (((.(((....))).))): -16.7 kcal/mol and 38.4 °C.
The matching figures for GGCTCAGGAAACTGGGCC (((.(((....))).))): -43.7 kcal/mol and 58.3 °C.
The matching figures for GGTAACGAAAGTTTGACC ((((((....)))..))): -19.4 kcal/mol and 28.9 °C.
With GATCTATAGATAGATC ((((((....)))))), in series [1], the folding enthalpy is -32.6 kcal/mol. The Tm in series [2] was 39.9 °C.
For the sequence GATCCCTACGGGGATC ((((((....)))))), the folding enthalpy in series [1] is -39.4 kcal/mol. The Tm in series [2] amounted to 62.1 °C.
The like results for GGATGACCGAAAGGTTCC (((..(((....)))))) were, in that order, -10.9 kcal/mol and 34.2 °C.
For the sequence GATCATGCCGATGATC ((((((....)))))), the folding enthalpy in series [1] was -40.8 kcal/mol. In addition, in series [2], the Tm worked out at 49.5 °C.
For the sequence GAAGAGGCGAAAGCCTTC (((..(((....)))))), the folding enthalpy in series [1] was -8.73 kcal/mol. Besides, in series [2], the Tm was 33.2 °C.
The matching figures for GTCGTTCGAAAGAAGAC (((.(((....)))))): -21.2 kcal/mol and 35.6 °C.
The like results for GCACACGAAAGTGCCTGC ((((((....)))..))) were, in that order, -13.2 kcal/mol and 34.7 °C.
Consider GAGGTTGGAAACAATCTC (((.(((....))).))), for which the folding enthalpy in series [1] was -35.5 kcal/mol. In series [2], the Tm was found to be 44.1 °C.
The like results for GTTAGGGGAAACTCTAAC (((((.(....).))))) were, in that order, -29.2 kcal/mol and 38.3 °C.
The like results for GCAAAGCGAAAGCGTTGC ((((.((....)).)))) were, in that order, -26.3 kcal/mol and 65 °C.
The matching figures for GGAAGTGGAAACACCTCC (((.(((....))).))): -23.5 kcal/mol and 36.6 °C.
As to GATTGCCGAAAGGCCATC (((.(((....))).))), the folding enthalpy in series [1] is -16.6 kcal/mol. Moreover, in series [2], the Tm amounted to 40.9 °C.
The matching figures for GCCCGACGAAAGTCTGGC (((.(((....))).))): -32.4 kcal/mol and 55.5 °C.
With GCCCACGAAAGTGTGGC ((((((....))).))), in series [1], the folding enthalpy was -30.2 kcal/mol. The Tm in series [2] was 62.4 °C.
The like results for GTAGAAGAAATTCTAC ((((((....)))))) were, in that order, -26.5 kcal/mol and 39.4 °C.
The like results for GCGAAGAAATTCGC (((((....))))) were, in that order, -28.3 kcal/mol and 55.5 °C.
The like results for GGACATGGAAACATATCC (((.(((....))).))) were, in that order, -21.6 kcal/mol and 30.5 °C.
For the sequence GATCCACAACTGGATC ((((((....)))))), the folding enthalpy in series [1] is -34.5 kcal/mol. For the same sequence, the Tm in series [2] stood at 47 °C.
The matching figures for GGAGCCGAAAGGCCTCC ((((((....))).))): -24.4 kcal/mol and 54.5 °C.
As to GACCCCACGAAAGTGGTC (((..(((....)))))), the folding enthalpy in series [1] is -8.51 kcal/mol. For the same sequence, the Tm in series [2] was found to be 28.9 °C.
On to CCAAGGAAACTTGG (((((....))))), for which the folding enthalpy in series [1] was -20.3 kcal/mol. In addition, the Tm in series [2] came out at 46 °C.
The matching figures for GGTTTCGAAAGAACAACC ((((((....)))..))): -13 kcal/mol and 30.4 °C.

The record behind these values is the array DNA melting data of Ke et al. (doi:10.1101/2024.01.08.574731).
